We go through 1 molecule from ChEMBL document CHEMBL1671813, “Discovery of potent competitive antagonists and positive modulators of the P2X2 receptor” (J Med Chem, 2011).

The source made the active and inactive calls. The rule behind the calls is not given here.

Assay [1] has as its target P2Y purinoceptor 2 (Homo sapiens, UniProt P41231). The experiment in a line: Antagonist activity against human P2Y2 receptor expressed in 1321N1 astrocytoma cells by calcium mobilization assay. The assay is classed as functional, cell-based. The method in brief:
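Astrocytoma cell lines stably transfected with human P2Y2, human P2Y4 or rat P2Y6 receptor. Inhibition of receptor-mediated intracellular calcium mobilization was measured.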
In general terms: Calcium assays in cells follow changes in intracellular calcium, usually with a dye or a luminescent sensor.

In assay [2] the target is T1, P2X purinoceptor 2 (Rattus norvegicus) (UniProt P49653).
T1 sequence (whole entry): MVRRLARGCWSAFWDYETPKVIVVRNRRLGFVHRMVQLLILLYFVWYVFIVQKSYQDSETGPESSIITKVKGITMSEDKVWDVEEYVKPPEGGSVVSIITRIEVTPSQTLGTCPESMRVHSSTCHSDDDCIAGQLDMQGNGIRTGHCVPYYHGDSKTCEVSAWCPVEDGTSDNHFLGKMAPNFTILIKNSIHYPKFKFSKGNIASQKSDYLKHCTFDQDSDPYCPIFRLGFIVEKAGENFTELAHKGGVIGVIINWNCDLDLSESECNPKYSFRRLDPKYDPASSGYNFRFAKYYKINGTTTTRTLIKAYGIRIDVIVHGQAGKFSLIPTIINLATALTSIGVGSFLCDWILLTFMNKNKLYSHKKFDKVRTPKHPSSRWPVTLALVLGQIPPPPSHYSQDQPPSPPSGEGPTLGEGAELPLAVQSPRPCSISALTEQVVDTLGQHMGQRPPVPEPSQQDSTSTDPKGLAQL
The experiment in a line: Antagonist activity against rat P2X2 receptor expressed in Xenopus laevis oocyte assessed as maximum current amplitude by two-electrode voltage-clamp electrophysiology. The format is functional. Put shortly: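 Rat P2X2-expressing oocytes were voltage-clamped in Mg-ORi. Test compound at 100 nM was coapplied with 10 μM ATP. Current amplitude was expressed as a percentage of the current elicited by ATP alone (set at 100%).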

Assay [3] addresses P2Y purinoceptor 6 (Rattus norvegicus) (UniProt Q63371). The assay can be described thus: Antagonist activity against rat P2Y6 receptor expressed in 1321N1 astrocytoma cells by calcium mobilization assay.
Assay [4] deals with T1, P2X purinoceptor 2 (Rattus norvegicus). The experiment in a line: Antagonist activity against rat P2X2 receptor expressed in Xenopus laevis oocyte assessed as potentiation of ATP-induced inward current at 100 nM by two-electrode voltage-clamp electrophysiology. (In two-electrode clamp one electrode senses voltage and the other passes current.)
For assay [5], the target named is T2, P2X purinoceptor 2 (Rattus norvegicus, UniProt P49653).
T2 sequence (P49653 whole entry): T1 sequence (whole entry)
The assay can be described thus: Positive modulator activity against rat P2X2 receptor expressed in Xenopus laevis oocyte assessed as maximum ATP-induced inward current by two-electrode voltage-clamp electrophysiology in presence of 10 uM ATP.

Sequence of P2Y purinoceptor 2 (P41231 whole entry): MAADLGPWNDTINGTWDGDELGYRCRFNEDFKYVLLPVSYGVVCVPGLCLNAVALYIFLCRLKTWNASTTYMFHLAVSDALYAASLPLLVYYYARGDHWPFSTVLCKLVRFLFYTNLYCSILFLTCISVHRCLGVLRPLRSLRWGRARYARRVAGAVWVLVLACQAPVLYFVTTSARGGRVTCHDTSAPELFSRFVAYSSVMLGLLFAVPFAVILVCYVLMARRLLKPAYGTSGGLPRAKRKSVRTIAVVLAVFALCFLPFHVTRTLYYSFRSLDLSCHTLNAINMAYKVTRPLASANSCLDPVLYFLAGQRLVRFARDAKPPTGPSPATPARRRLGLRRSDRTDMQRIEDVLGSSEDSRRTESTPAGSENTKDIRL

As a reminder, the IC50 is the point on the concentration scale where inhibition reaches its midpoint. The term EC50 denotes the concentration at which the effect is half-maximal. As to `Nc1c(S(=O)(=O)O)cc(Nc2cccc(Oc3ccccc3)c2)c2c1C(=O)c1ccccc1C2=O`, the IC50 turned out to be 10 µM in assay [1] and 4.56 µM in assay [3]. Further, the result in assay [2] was Active. For the same molecule, the potentiation % in assay [4] stood at 132%. Also, in assay [5], the half-maximal effective concentration (EC50) was 0.489 µM.
